ChEMBL document CHEMBL4368933, “Structure-activity relationship of leucyladenylate sulfamate analogues as leucyl-tRNA synthetase (LRS)-targeting inhibitors of Mammalian target of rapamycin complex 1 (mTORC1)” (Bioorg Med Chem, 2019)
pIC50: −log10 of the molar value. The source made the active and inactive calls. No cut-off for these calls is given here.

Key:
[1] = biological target: Leucine--tRNA ligase, cytoplasmic (Homo sapiens) (UniProt Q9P2J5); assay: Inhibition of Leucyl-tRNA synthetase-mediated mTORC1 signaling activation in human HEK293 cells assessed as reduction in leucine-induced S6K phosphorylation at 200 uM preincubated for 50 mins followed by leucine-stimulation and measured after 10 mins by Western blot analysis; format: cell-based
Summary of the method: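 HEK293 cells pretreated with test agent at a fixed 200 µM, alongside rapamycin (100 nM) and leucinol (800 µM) as references. mTORC1 then activated by adding leucine for 10 min. S6K phosphorylation read by Western blot.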

SK-HEP1 = assay: Antiproliferative activity against human SKHEP1 cells after 72 hrs by SRB assay; format: functional, cell-based; conditions: SK-HEP1, 72 h
Summary of the method: (§1)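 Colorimetric growth assay with IC50 values derived; etoposide as positive control. Cell lines: A549 (lung cancer), HCT116 (colon cancer), MDA-MB-231 (breast cancer), SK-Hep-1 (liver cancer), SNU638 (stomach cancer), MRC5 (normal lung […]).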

MRC5 = assay: Antiproliferative activity against human MRC5 cells after 72 hrs by SRB assay; format: cell-based; conditions: MRC5, 72 h; summary of the method: as §1
MDA-MB-231 = assay: Antiproliferative activity against human MDA-MB-231 cells after 72 hrs by SRB assay; format: functional, cell-based; conditions: MDA-MB-231, 72 h; summary of the method: as §1
SNU-638 = assay: Antiproliferative activity against human SNU638 cells after 72 hrs by SRB assay; format: functional, cell-based; conditions: SNU-638, 72 h; summary of the method: as §1
HCT-116 = assay: Antiproliferative activity against human HCT116 cells after 72 hrs by SRB assay; format: functional, cell-based; conditions: HCT-116, 72 h; summary of the method: as §1
A549 = assay: Antiproliferative activity against human A549 cells after 72 hrs by SRB assay; format: functional, cell-based; conditions: A549, 72 h; summary of the method: as §1
HEK293 = assay: Effect on leucine-induced AKT levels in human HEK293 cells at 200 uM preincubated for 50 mins followed by leucine-stimulation and measured after 10 mins by Western blot analysis; format: functional, cell-based
mTORC2 (Homo sapiens) = mTORC2 (Homo sapiens) (UniProt P42345+Q6R327+Q9BVC4+Q9BPZ7); assay: Inhibition of mTORC2 signaling in human HEK293 cells assessed as reduction in leucine-induced AKT phosphorylation at 200 uM preincubated for 50 mins followed by leucine-stimulation and measured after 10 mins by Western blot analysis; format: cell-based

Chain of Leucine--tRNA ligase, cytoplasmic (Homo sapiens) (Q9P2J5 whole entry, looked up): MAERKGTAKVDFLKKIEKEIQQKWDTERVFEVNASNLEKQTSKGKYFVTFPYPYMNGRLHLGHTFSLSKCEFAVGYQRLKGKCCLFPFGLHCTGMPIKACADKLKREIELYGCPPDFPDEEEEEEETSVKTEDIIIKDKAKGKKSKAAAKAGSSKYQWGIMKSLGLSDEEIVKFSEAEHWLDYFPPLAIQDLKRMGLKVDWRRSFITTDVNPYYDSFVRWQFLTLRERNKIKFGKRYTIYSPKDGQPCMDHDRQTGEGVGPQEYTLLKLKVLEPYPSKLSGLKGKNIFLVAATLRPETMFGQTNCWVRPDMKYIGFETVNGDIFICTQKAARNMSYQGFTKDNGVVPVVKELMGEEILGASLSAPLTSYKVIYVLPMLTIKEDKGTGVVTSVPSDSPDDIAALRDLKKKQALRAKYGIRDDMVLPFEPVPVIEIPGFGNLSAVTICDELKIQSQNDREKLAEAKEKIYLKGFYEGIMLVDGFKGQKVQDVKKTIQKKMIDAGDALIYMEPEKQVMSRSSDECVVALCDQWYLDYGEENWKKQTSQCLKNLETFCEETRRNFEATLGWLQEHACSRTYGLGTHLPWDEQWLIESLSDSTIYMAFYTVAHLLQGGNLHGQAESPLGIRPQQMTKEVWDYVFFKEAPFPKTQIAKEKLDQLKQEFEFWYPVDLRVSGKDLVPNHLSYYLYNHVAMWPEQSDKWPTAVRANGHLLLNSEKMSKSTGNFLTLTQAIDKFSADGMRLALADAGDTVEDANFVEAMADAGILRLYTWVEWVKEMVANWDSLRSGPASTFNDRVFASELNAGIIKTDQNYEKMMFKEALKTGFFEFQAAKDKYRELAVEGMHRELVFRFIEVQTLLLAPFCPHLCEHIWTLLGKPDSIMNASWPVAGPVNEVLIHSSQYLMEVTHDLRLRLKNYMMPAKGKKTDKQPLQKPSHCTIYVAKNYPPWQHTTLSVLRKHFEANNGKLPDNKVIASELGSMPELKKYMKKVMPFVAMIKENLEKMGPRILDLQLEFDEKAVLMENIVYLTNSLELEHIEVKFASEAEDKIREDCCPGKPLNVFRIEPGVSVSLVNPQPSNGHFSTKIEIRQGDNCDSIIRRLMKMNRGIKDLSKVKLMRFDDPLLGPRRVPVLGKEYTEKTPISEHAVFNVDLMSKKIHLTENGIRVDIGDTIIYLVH

CC(C)[C@@H](O)[C@H](O)C(=O)NS(=O)(=O)OC[C@H]1O[C@@H](n2cnc3c(N)ncnc32)[C@@H]2OC(=O)N[C@@H]21
inhibition [1]: inactive

CC(C)C[C@H](Cl)C(=O)NS(=O)(=O)OC[C@H]1O[C@@H](n2cnc3c(N)nc(Cl)nc32)[C@H](O)[C@@H]1O
pIC50 (SK-HEP1): 5.23 | inhibition [1]: Active | pIC50 (MRC5): < 4.70 | pIC50 (MDA-MB-231): 5.11 | pIC50 (SNU-638): 5.26 | pIC50 (HCT-116): 5.12 | pIC50 (A549): 5.20

CC(C)[C@@H](O)[C@H](O)C(=O)NS(=O)(=O)OC[C@H]1O[C@@H](n2cnc3c(N)nc(I)nc32)[C@H](O)[C@@H]1O
inhibition [1]: Active | Activity (HEK293): inactive | inhibition (mTORC2 (Homo sapiens)): inactive

CO[C@H](C(=O)NS(=O)(=O)OC[C@H]1O[C@@H](n2cnc3c(N)nc(Cl)nc32)[C@H](O)[C@@H]1O)[C@H](OC)C(C)C
pIC50 (SK-HEP1): < 4.70 | inhibition [1]: Active | pIC50 (MRC5): < 4.70 | pIC50 (MDA-MB-231): < 4.70 | pIC50 (SNU-638): < 4.70 | pIC50 (HCT-116): < 4.70 | pIC50 (A549): < 4.70

CC(C)[C@@H](O)[C@H](O)C(=O)NS(=O)(=O)OC[C@H]1O[C@@H](n2cnc3c(N)ncnc32)[C@H](O)[C@@H]1O
inhibition [1]: Active | Activity (HEK293): inactive | inhibition (mTORC2 (Homo sapiens)): inactive

CC(C)C[C@@H](O)C(=O)NS(=O)(=O)OC[C@H]1O[C@@H](n2cnc3c(N)ncnc32)[C@H](O)[C@@H]1O
inhibition [1]: Active

CC(C)C[C@H](N)C(=O)NS(=O)(=O)OC[C@H]1O[C@@H](n2cnc3c(N)ncnc32)C[C@@H]1O
inhibition [1]: inactive

CO[C@H](C(=O)NS(=O)(=O)OC[C@H]1O[C@@H](n2cnc3c(N)ncnc32)C[C@@H]1O)[C@H](OC)C(C)C
inhibition [1]: inactive

Nc1ncnc2c1ncn2[C@@H]1O[C@H](COS(=O)(=O)NC(=O)[C@@H](O)[C@H](O)C2CC2)[C@@H](O)[C@H]1O
inhibition [1]: inactive

CC(C)C[C@H](O)C(=O)NS(=O)(=O)OC[C@H]1O[C@@H](n2cnc3c(N)nc(I)nc32)[C@H](O)[C@@H]1O
inhibition [1]: Active

CC(C)C[C@H](O)C(=O)NS(=O)(=O)OC[C@H]1O[C@@H](n2cnc3c(N)ncnc32)C[C@@H]1O
inhibition [1]: inactive | inhibition (mTORC2 (Homo sapiens)): Active

CC(C)C[C@H](S)C(=O)NS(=O)(=O)OC[C@H]1O[C@@H](n2cnc3c(=O)[nH]cnc32)[C@H](O)[C@@H]1O
inhibition [1]: inactive

CC(C)C[C@H](O)C(=O)NS(=O)(=O)OC[C@H]1O[C@@H](n2cnc3c(=O)[nH]cnc32)[C@H](O)[C@@H]1O
pIC50 (SK-HEP1): < 4.70 | inhibition [1]: Active | pIC50 (MRC5): < 4.70 | pIC50 (MDA-MB-231): < 4.70 | pIC50 (SNU-638): < 4.70 | pIC50 (HCT-116): < 4.70 | pIC50 (A549): < 4.70

CC(C)c1cc(C(=O)NS(=O)(=O)OC[C@H]2O[C@@H](n3cnc4c(N)ncnc43)[C@H](O)[C@@H]2O)n(C)n1
inhibition [1]: Active

Nc1nc(I)nc2c1ncn2[C@@H]1O[C@H](COS(=O)(=O)NC(=O)[C@@H](O)[C@H](O)C2CC2)[C@@H](O)[C@H]1O
pIC50 (SK-HEP1): 5.23 | inhibition [1]: Active | pIC50 (MRC5): < 4.70 | pIC50 (MDA-MB-231): 4.78 | pIC50 (SNU-638): 5.32 | pIC50 (HCT-116): 5.14 | pIC50 (A549): 5.32

CNc1ncnc2c1ncn2[C@@H]1O[C@H](COS(=O)(=O)NC(=O)[C@H](O)[C@@H](O)C(C)C)[C@@H](O)[C@H]1O
inhibition [1]: inactive | Activity (HEK293): inactive | inhibition (mTORC2 (Homo sapiens)): inactive

CO[C@H](C(=O)NS(=O)(=O)OC[C@H]1O[C@@H](n2cnc3c(N)nc(Cl)nc32)[C@H](O)[C@@H]1O)[C@H](O)C(C)C
inhibition [1]: inactive

CC(C)C[C@H](O)C(=O)NS(=O)(=O)OC[C@@H]1C[C@@H](O)[C@H](n2cnc3c(N)ncnc32)O1
inhibition [1]: inactive | inhibition (mTORC2 (Homo sapiens)): Active

CC(C)c1cc(C(=O)NS(=O)(=O)OC[C@H]2O[C@@H](n3cnc4c(N)ncnc43)[C@H](O)[C@@H]2O)[nH]n1
inhibition [1]: inactive

CO[C@H](C(=O)NS(=O)(=O)OC[C@H]1O[C@@H](n2cnc3c(N)ncnc32)[C@H](O)[C@@H]1O)[C@H](O)C(C)C
inhibition [1]: inactive

CC(C)c1cc(C(=O)NS(=O)(=O)OC[C@H]2O[C@@H](n3cnc4c(N)nc(I)nc43)[C@H](O)[C@@H]2O)n(C)n1
inhibition [1]: Active

CC(C)(C)c1cc(C(=O)NS(=O)(=O)OC[C@H]2O[C@@H](n3cnc4c(N)ncnc43)[C@H](O)[C@@H]2O)[nH]n1
inhibition [1]: Active

CNc1ncnc2c1ncn2[C@@H]1O[C@H](COS(=O)(=O)NC(=O)[C@H](CC(C)C)OC)[C@@H](O)[C@H]1O
inhibition [1]: inactive | inhibition (mTORC2 (Homo sapiens)): Active
